System: Fibroblast
Assay: Multiplex assay against human fibroblast
Type: toxicity, cell-based
How it was run: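 Per cents of healthy-nucleus cells form the tubulin, mitochondrial-mass and membrane-permeability phenotype values. Live cells were stained at seeding with Hoechst33342, BioTracker Green Microtubule Cytoskeleton Dye, MitoTracker Red and Annexin V Alexa Fluor 680. After compound addition they were imaged on a CQ1 microscope at 37°C and 5% CO2, and CellPathfinder machine-learning gating split them into Hoechst high-intensity objects or normal cells, normal cells into healthy, pyknosed or fragmented nuclei, and pyknosed cells into mitotic or apoptotic.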

[1] = 12 h, 1 µM, compound concentration 1 uM, replicate 1
[2] = 12 h, 1 µM, compound concentration 1 uM, replicate 2
[3] = 12 h, 10 µM, compound concentration 10 uM, replicate 1
[4] = 12 h, 10 µM, compound concentration 10 uM, replicate 2
[5] = 24 h, 1 µM, compound concentration 1 uM, replicate 1
[6] = 24 h, 1 µM, compound concentration 1 uM, replicate 2
[7] = 24 h, 10 µM, compound concentration 10 uM, replicate 1
[8] = 24 h, 10 µM, compound concentration 10 uM, replicate 2
[9] = 48 h, 1 µM, compound concentration 1 uM, replicate 1
[10] = 48 h, 1 µM, compound concentration 1 uM, replicate 2
[11] = 48 h, 10 µM, compound concentration 10 uM, replicate 1
[12] = 48 h, 10 µM, compound concentration 10 uM, replicate 2

## CCCC(CCC)C(=O)O [VALPROIC ACID]
[1]
  Population Apoptotic (%): 42%
  Population Fragmented Nuclei (%): 13%
  Population Healthy Nuclei (%): 65%
  Population Hoechst High Intensity Objects (%): 3%
  Population Membrane Permeable-Phenotype (%): 2%
  Population Mitochondria Different-Phenotype (%): 2%
  Population Mitotic Cells (%): 57%
  Population Normal (%): 96%
  Population Pyknosed Nuclei (%): 21%
  Population Tubulin-Different-Phenotype (%): 27%
[2]
  Population Apoptotic (%): 57%
  Population Fragmented Nuclei (%): 20%
  Population Healthy Nuclei (%): 47%
  Population Hoechst High Intensity Objects (%): 8%
  Population Membrane Permeable-Phenotype (%): 10%
  Population Mitochondria Different-Phenotype (%): 14%
  Population Mitotic Cells (%): 42%
  Population Normal (%): 91%
  Population Pyknosed Nuclei (%): 31%
  Population Tubulin-Different-Phenotype (%): 49%
[3]
  Population Apoptotic (%): 30%
  Population Fragmented Nuclei (%): 29%
  Population Healthy Nuclei (%): 60%
  Population Hoechst High Intensity Objects (%): 4%
  Population Membrane Permeable-Phenotype (%): 1%
  Population Mitochondria Different-Phenotype (%): 3%
  Population Mitotic Cells (%): 70%
  Population Normal (%): 95%
  Population Pyknosed Nuclei (%): 9%
  Population Tubulin-Different-Phenotype (%): 16%
[4]
  Population Apoptotic (%): 43%
  Population Fragmented Nuclei (%): 16%
  Population Healthy Nuclei (%): 53%
  Population Hoechst High Intensity Objects (%): 2%
  Population Membrane Permeable-Phenotype (%): 4%
  Population Mitochondria Different-Phenotype (%): 8%
  Population Mitotic Cells (%): 56%
  Population Normal (%): 97%
  Population Pyknosed Nuclei (%): 30%
  Population Tubulin-Different-Phenotype (%): 41%
[5]
  Population Apoptotic (%): 42%
  Population Fragmented Nuclei (%): 11%
  Population Healthy Nuclei (%): 69%
  Population Hoechst High Intensity Objects (%): 5%
  Population Membrane Permeable-Phenotype (%): 1%
  Population Mitochondria Different-Phenotype (%): 2%
  Population Mitotic Cells (%): 57%
  Population Normal (%): 95%
  Population Pyknosed Nuclei (%): 19%
  Population Tubulin-Different-Phenotype (%): 22%
[6]
  Population Apoptotic (%): 48%
  Population Fragmented Nuclei (%): 22%
  Population Healthy Nuclei (%): 53%
  Population Hoechst High Intensity Objects (%): 7%
  Population Membrane Permeable-Phenotype (%): 3%
  Population Mitochondria Different-Phenotype (%): 7%
  Population Mitotic Cells (%): 51%
  Population Normal (%): 92%
  Population Pyknosed Nuclei (%): 24%
  Population Tubulin-Different-Phenotype (%): 54%
[7]
  Population Apoptotic (%): 50%
  Population Fragmented Nuclei (%): 27%
  Population Healthy Nuclei (%): 66%
  Population Hoechst High Intensity Objects (%): 6%
  Population Membrane Permeable-Phenotype (%): 0%
  Population Mitochondria Different-Phenotype (%): 1%
  Population Mitotic Cells (%): 50%
  Population Normal (%): 93%
  Population Pyknosed Nuclei (%): 5%
  Population Tubulin-Different-Phenotype (%): 21%
[8]
  Population Apoptotic (%): 38%
  Population Fragmented Nuclei (%): 30%
  Population Healthy Nuclei (%): 46%
  Population Hoechst High Intensity Objects (%): 3%
  Population Membrane Permeable-Phenotype (%): 5%
  Population Mitochondria Different-Phenotype (%): 4%
  Population Mitotic Cells (%): 61%
  Population Normal (%): 96%
  Population Pyknosed Nuclei (%): 23%
  Population Tubulin-Different-Phenotype (%): 41%
[9]
  Population Apoptotic (%): 55%
  Population Fragmented Nuclei (%): 18%
  Population Healthy Nuclei (%): 66%
  Population Hoechst High Intensity Objects (%): 7%
  Population Membrane Permeable-Phenotype (%): 0%
  Population Mitochondria Different-Phenotype (%): 1%
  Population Mitotic Cells (%): 44%
  Population Normal (%): 92%
  Population Pyknosed Nuclei (%): 14%
  Population Tubulin-Different-Phenotype (%): 19%
[10]
  Population Apoptotic (%): 48%
  Population Fragmented Nuclei (%): 36%
  Population Healthy Nuclei (%): 44%
  Population Membrane Permeable-Phenotype (%): 4%
  Population Mitochondria Different-Phenotype (%): 7%
  Population Mitotic Cells (%): 51%
  Population Pyknosed Nuclei (%): 19%
  Population Tubulin-Different-Phenotype (%): 55%
[11]
  Population Apoptotic (%): 60%
  Population Fragmented Nuclei (%): 30%
  Population Healthy Nuclei (%): 60%
  Population Hoechst High Intensity Objects (%): 1%
  Population Membrane Permeable-Phenotype (%): 0%
  Population Mitochondria Different-Phenotype (%): 1%
  Population Mitotic Cells (%): 40%
  Population Normal (%): 98%
  Population Pyknosed Nuclei (%): 8%
  Population Tubulin-Different-Phenotype (%): 18%
[12]
  Population Fragmented Nuclei (%): 33%
  Population Healthy Nuclei (%): 51%
  Population Hoechst High Intensity Objects (%): 5%
  Population Membrane Permeable-Phenotype (%): 6%
  Population Mitochondria Different-Phenotype (%): 5%
  Population Mitotic Cells (%): 39%
  Population Normal (%): 94%
  Population Pyknosed Nuclei (%): 15%
  Population Tubulin-Different-Phenotype (%): 46%
